Our source for the Activity and MIC values is ChEMBL document CHEMBL1146146, “Redesign of aminoglycosides for treatment of human genetic diseases caused by premature stop mutations” (2006).

The MIC is the lowest concentration found to suppress growth. Read a high MIC as a less susceptible organism.

Test [1] deals with Protocadherin-15 (Homo sapiens), Q96QU1 [R3X]. Put plainly: Suppression of human PCDH15 R3X mutation at 80 ug/ml. The gist of the method:
(§1)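 In vitro transcription-translation of a reporter plasmid carrying the PCDH15 R3X nonsense mutation (premature UGA C stop), with [35S]methionine and a range of drug concentrations. Products were resolved by SDS-PAGE and quantified by PhosphorImager. Suppression is the 35-kDa product as a share of total (35 + 25 kDa) protein. Translation level is total protein at each concentration relative to the drug-free reaction. Values are means of ≥3 independent experiments; sulfate salts were tested.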

The test system of test [2] is Bacillus subtilis. Description: Antibacterial activity against Bacillus subtilis ATCC 6633 at 80 ug/ml. In kind it is functional.
For test [3], the system named is Protocadherin-15 (Homo sapiens), Q96QU1 [R3X]. Description: Effect on human PCDH15 R3X mutation translation level at 80 ug/ml. The gist of the method:
as §1

Test [4] has as its system Escherichia coli. Description: Antibacterial activity against Escherichia coli ATCC 25922 at 80 ug/ml. In kind it is functional.
Test [5] concerns Protocadherin-15 (Homo sapiens), Q96QU1 [R3X]. Description: Effect on human PCDH15 R3X mutation translation level at 160 ug/ml. The gist of the method:
as §1

For test [6], the system named is Bacillus subtilis. Put plainly: Antibacterial activity against Bacillus subtilis ATCC 6633 at 160 ug/ml. Format: functional.
For test [7], the system named is Protocadherin-15 (Homo sapiens), Q96QU1 [R3X]. Description: Suppression of human PCDH15 R3X mutation at 160 ug/ml. A digest of the protocol: as §1
Test [8] deals with Escherichia coli. Description: Antibacterial activity against Escherichia coli ATCC 25922 at 160 ug/ml. Format: functional.
Test [9] concerns Bacillus subtilis. Put plainly: Antibacterial activity against Bacillus subtilis ATCC 6633 at 40 ug/ml. Format: functional.
Test [10] deals with Protocadherin-15 (Homo sapiens), Q96QU1 [R3X]. Description: Effect on human PCDH15 R3X mutation translation level at 40 ug/ml. A digest of the protocol:
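Reporter plasmid carrying the PCDH15 R3X nonsense mutation (premature UGA C stop codon) is transcribed and translated in vitro with [35S]methionine and drug added. Products are resolved by SDS–PAGE and quantified by PhosphorImager. Translation level is total protein (35 + 25 kDa) at each drug concentration relative to total protein without drug. Values are means of at least three independent experiments.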

For test [11] the test system is unchanged. Description: Suppression of human PCDH15 R3X mutation at 40 ug/ml. A digest of the protocol:
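The PCDH15 R3X (UGA C) reporter is coupled-transcribed and translated in vitro in the presence of [35S]methionine, then run on SDS–PAGE with PhosphorImager quantification. Suppression is the fraction of the 35-kDa read-through product out of total protein (35-kDa plus 25-kDa truncated product). Values are averages of at least three independent experiments.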

In test [12] the test system is Escherichia coli. Put plainly: Antibacterial activity against Escherichia coli ATCC 25922 at 40 ug/ml. In kind it is functional.
In test [13] the test system is Escherichia coli. Put plainly: Antibacterial activity against Escherichia coli ATCC 25922 at 30 ug/ml. Format: functional, organism-based.
Test [14] has as its system Protocadherin-15 (Homo sapiens), Q96QU1 [R3X]. Put plainly: Effect on human PCDH15 R3X mutation translation level at 30 ug/ml. A digest of the protocol: as §1
Target sequence in this assay (Q96QU1 other isoform, or with tags, fused parts or gaps): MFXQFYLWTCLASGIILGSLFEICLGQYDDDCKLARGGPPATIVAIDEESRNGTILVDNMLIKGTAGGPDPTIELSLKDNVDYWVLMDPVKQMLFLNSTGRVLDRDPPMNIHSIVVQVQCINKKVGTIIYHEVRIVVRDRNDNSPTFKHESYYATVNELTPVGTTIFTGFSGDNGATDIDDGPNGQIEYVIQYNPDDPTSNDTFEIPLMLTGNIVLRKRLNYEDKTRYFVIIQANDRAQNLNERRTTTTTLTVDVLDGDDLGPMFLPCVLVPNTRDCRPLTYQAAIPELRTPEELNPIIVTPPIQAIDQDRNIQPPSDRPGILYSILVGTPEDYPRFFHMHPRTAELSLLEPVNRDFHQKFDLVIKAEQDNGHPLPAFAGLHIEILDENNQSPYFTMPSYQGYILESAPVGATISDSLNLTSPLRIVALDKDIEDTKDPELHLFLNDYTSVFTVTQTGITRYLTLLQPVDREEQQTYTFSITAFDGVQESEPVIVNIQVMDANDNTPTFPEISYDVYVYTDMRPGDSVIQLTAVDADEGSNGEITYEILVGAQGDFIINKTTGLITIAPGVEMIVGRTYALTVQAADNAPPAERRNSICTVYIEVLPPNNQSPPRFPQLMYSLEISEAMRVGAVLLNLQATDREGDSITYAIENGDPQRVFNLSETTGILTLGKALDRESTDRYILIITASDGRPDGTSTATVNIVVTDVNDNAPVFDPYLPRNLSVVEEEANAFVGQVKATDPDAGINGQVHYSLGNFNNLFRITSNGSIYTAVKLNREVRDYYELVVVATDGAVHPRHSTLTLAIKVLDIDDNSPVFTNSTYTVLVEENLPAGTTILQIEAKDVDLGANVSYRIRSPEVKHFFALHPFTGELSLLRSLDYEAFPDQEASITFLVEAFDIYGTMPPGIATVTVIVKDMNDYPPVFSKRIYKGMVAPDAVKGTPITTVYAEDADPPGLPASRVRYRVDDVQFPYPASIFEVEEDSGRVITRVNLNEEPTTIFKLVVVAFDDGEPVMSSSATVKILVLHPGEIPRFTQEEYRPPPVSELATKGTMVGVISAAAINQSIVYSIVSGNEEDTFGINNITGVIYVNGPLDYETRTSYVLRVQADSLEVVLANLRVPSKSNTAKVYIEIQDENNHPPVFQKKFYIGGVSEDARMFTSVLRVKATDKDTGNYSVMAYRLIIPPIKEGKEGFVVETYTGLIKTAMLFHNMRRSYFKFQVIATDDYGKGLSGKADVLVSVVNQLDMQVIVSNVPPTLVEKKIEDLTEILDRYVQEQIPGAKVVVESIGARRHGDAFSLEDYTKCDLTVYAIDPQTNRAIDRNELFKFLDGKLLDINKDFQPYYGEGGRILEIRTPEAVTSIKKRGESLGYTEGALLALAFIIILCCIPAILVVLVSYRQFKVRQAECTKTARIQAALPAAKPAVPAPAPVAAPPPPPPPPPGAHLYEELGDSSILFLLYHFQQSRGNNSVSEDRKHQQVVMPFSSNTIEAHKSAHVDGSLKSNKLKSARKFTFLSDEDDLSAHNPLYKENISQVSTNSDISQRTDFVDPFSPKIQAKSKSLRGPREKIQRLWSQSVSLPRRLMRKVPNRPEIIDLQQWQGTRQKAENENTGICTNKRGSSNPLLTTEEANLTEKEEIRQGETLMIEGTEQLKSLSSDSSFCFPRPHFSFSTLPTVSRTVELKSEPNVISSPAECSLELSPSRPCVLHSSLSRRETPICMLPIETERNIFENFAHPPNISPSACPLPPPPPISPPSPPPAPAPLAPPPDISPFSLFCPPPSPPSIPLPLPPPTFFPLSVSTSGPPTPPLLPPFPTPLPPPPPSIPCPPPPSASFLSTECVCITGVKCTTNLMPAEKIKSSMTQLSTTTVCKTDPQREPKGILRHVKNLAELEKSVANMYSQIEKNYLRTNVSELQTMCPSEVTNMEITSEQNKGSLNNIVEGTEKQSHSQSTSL
Test [15] shares this test system. Description: Suppression of human PCDH15 R3X mutation at 30 ug/ml. The gist of the method: as §1
Target sequence in this assay (Q96QU1 other isoform, or with tags, fused parts or gaps): as above
The test system of test [16] is Bacillus subtilis. Put plainly: Antibacterial activity against Bacillus subtilis ATCC 6633 at 30 ug/ml. In kind it is functional, organism-based.

A value given as a limit tells only on which side of the number the result lay.

With `N[C@H]1[C@@H](O[C@H]2[C@H](O)[C@@H](O)[C@H](N)C[C@@H]2N)O[C@H](CO)[C@@H](O)[C@@H]1OCO[C@@H]1[C@@H](N)[C@@H](O[C@H]2[C@H](O)[C@@H](O)[C@H](N)C[C@@H]2N)O[C@H](CO)[C@H]1O.O=S(=O)(O)O`, the Activity in test [1] was under 1%; in test [3] it was 22%. The MIC in [2] was 48 µg/mL; in test [4], 96 µg/mL.
For the molecule `NC[C@@H]1O[C@H](O[C@@H]2[C@@H](O)[C@H](O[C@H]3O[C@H](CO)[C@@H](O)[C@H](O)[C@H]3N)[C@@H](N)C[C@H]2N)[C@@H](O)[C@H]1O.O=S(=O)(O)O`, the Activity in [1] was found to be 4.4%; in [3], 75%. Further, the MIC in test [2] was 192 µg/mL; in test [4], over 512 µg/mL.
The like results for `NC[C@H]1O[C@@H](O[C@@H]2[C@@H](O)[C@H](N)C[C@H](N)[C@H]2O[C@H]2O[C@H](CO)[C@@H](O)[C@H](O)[C@H]2N)[C@H](O)[C@@H]1O.O=S(=O)(O)O` were, in that order, 21%, 72%, 48 µg/mL and over 512 µg/mL.
With `N[C@H]1[C@@H](O[C@H]2[C@H](O[C@@H]3O[C@H](CO)[C@@H](O)[C@H]3O)[C@@H](O)[C@H](N)C[C@@H]2N)O[C@H](CO)[C@@H](O)[C@@H]1O.O=S(=O)(O)O`, the Activity in test [1] is 1.3%; in test [3], 100%. Further, the MIC turned out to be 64 µg/mL in test [2] and 256 µg/mL in [4].
As for `N[C@H]1[C@@H](O[C@H]2[C@H](O)[C@@H](O)[C@H](N)C[C@@H]2N)O[C@H](CO)[C@@H](O)[C@@H]1O[C@@H]1O[C@H](CO)[C@@H](O)[C@H]1O.O=S(=O)(O)O`, the Activity in test [5] is 82%; in test [7], under 1%. Besides, the MIC in test [6] and in test [8] was over 512 µg/mL each time.
As to `NC[C@H]1O[C@@H](O[C@@H]2[C@@H](N)[C@@H](O[C@H]3[C@H](O)[C@@H](O)[C@H](N)C[C@@H]3N)O[C@H](CO)[C@H]2O)[C@H](O)[C@@H]1O.O=S(=O)(O)O`, the values for the Activity in test [1] and in test [3] were 2.9% and 98%, respectively. The MIC in [2] was determined as 48 µg/mL; in test [4], 192 µg/mL.
On to `N[C@H]1[C@@H](O[C@H]2[C@H](O)[C@@H](O[C@H]3O[C@@H](CO)[C@H](O)[C@@H]3O)[C@H](N)C[C@@H]2N)O[C@H](CO)[C@@H](O)[C@@H]1O.O=S(=O)(O)O`, for which the Activity in test [1] stood at 1.5%; in [3] it was 74%. Besides, the results for the MIC in test [2] and in test [4] were 96 µg/mL and 256 µg/mL, respectively.
With `NC[C@@H]1O[C@H](O[C@H]2[C@@H](O)[C@H](O[C@@H]3[C@@H](O)[C@H](N)C[C@H](N)[C@H]3O[C@H]3O[C@H](CO)[C@@H](O)[C@H](O)[C@H]3N)O[C@@H]2CO)[C@H](N)[C@@H](O)[C@@H]1O.O=S(=O)(O)O` [PAROMOMYCIN SULFATE], the MIC in test [9] turned out to be 8 µg/mL; in test [2] it was 128 µg/mL; in test [4] it was 512 µg/mL; in test [12], 12 µg/mL. For the same molecule, the Activity in test [1] came out at 6.2%; in test [3], 74%; in test [10], 40%; in test [11], 49%.
On to `N[C@H]1[C@@H](O[C@H]2[C@H](O)[C@@H](O)[C@H](N)C[C@@H]2N)O[C@H](CO)[C@@H](O)[C@@H]1O.O=S(=O)(O)O` [PAROMAMINE SULFATE], for which the Activity in test [1] was 6.2%; in [3], 74%. The MIC in test [2] turned out to be 128 µg/mL; in [4] it was 512 µg/mL.
The like results for `N[C@H]1[C@@H](O[C@H]2[C@H](O)[C@@H](O)[C@H](N)C[C@@H]2N)O[C@H](CO)[C@@H](O)[C@H]1N.O=S(=O)(O)O` were, in that order, 2%, 71%, 48 µg/mL and 192 µg/mL.
With GENTAMICIN SULFATE, the MIC in [13] is 4 µg/mL; in test [16] it was under 0.5 µg/mL. For the same molecule, the Activity in test [14] was 40%; in test [15] it was 49%.
